Our source for the yeast fitness values is the RNAGym collection of RNA variant scans (doi:10.1126/science.aae0568).

B1: tRNA (parent)
chain: GUUCCGUUGGCGUAAUGGUAACGCGUCUCCCUCCUAAGGAGAAGACUGCGGGUUCGAGUCCCGUACGGAACG

This sample holds only a part of the variants without activity.

In this data set the parent is B1. Description: yeast fitness relative to wild type (ratio to wild type); higher = fitter; tRNA-Arg(CCU), competitive growth, 37 C, YPD. Summed up:
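Gene amplicons from the start population and from each of six end populations were read by 100-nucleotide paired-end sequencing. Those end populations came from pooled Saccharomyces cerevisiae strains carrying tRNA-Arg(CCU) gene variants at the native locus, competed in YPD at 37°C for 24 hours. Fitness relative to wild type was worked out from changes in genotype frequencies. Genotypes needed ≥ 100 starting reads, and estimates < 0.5 were set to 0.5.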
C5U C27U G48A G67C: the yeast fitness is no more than 0.5.
C5U C29G C30A U64G A69C: the yeast fitness was no more than 0.5.
In the case of C5U G18C C61U it was 0.565; in that of C5U C27U A37G A40C U47A, no more than 0.5; in that of C5U C30A G39A C66G, no more than 0.5.
To C5U C34U A65U belongs 0.565; to C5U C29U A69U, 0.72.
Regarding C5U C27U U28G C33G A36G, the yeast fitness was no more than 0.5.
To C5U G17A C55A G67A A70G belongs no more than 0.5; to C5U C24G A40C A69C, 0.522; to C5U G18C A65U, 0.601.
To C5U C29U C31U U54G A65U G67A belongs no more than 0.5; to C5U G6C A21C A42U C46U C66U, no more than 0.5; to C5U G9A C34U C46G C49U, 0.513.
In the case of C5U G17C U26G G67A it was 0.565; in that of C5U C27A G41C A57U, no more than 0.5; in that of C5U C24G, 0.571.
Turning to C5U C22U A36G, the yeast fitness came to 0.749.
In the case of C5U G10A A21G A40U it was no more than 0.5.
In the case of C5U C24G A42C U53G it was no more than 0.5; in that of C5U G6A A15U C31U U32C G67C, no more than 0.5; in that of C5U C30G C61U, no more than 0.5.
In the case of C5U G12A A14G A57U it was no more than 0.5.
Regarding C5U G9A U13A, the yeast fitness was determined as 0.882.
As for C5U G17C C24G G38C U54C, the yeast fitness is no more than 0.5.
For C5U C22A C27G, the yeast fitness was found to be 0.569.
For the variant C5U G23A, the yeast fitness was found to be 0.742.
To C5U G23C belongs 0.644.
To C5U G12C A21C C24A G41C G50A U53A belongs no more than 0.5.
In the case of C5U C22G A40G C46U C62U it was no more than 0.5; in that of C5U C22U U53C U59G C61G C62U, no more than 0.5; in that of C5U C30U C34G G38C A65C, no more than 0.5.
As to C5U G25A A40C, the yeast fitness was no more than 0.5.
As for C5U C27G C31G, the yeast fitness stood at 0.679.
For C5U C33U A69C, the yeast fitness came out at 0.556.
To C5U C22U G44C belongs 0.73; to C5U C24U A42C, 0.746.
In the case of C5U G10C A14G C46G C62U it was 0.593; in that of C5U C31U C33U C34G A40C G63A, no more than 0.5; in that of C5U C34G A45C C66G, no more than 0.5.
Consider C5U C31G G56C, for which the yeast fitness is 0.527.
To C5U C22A C60G belongs 0.628.
Turning to C5U C22U A37U G67A, the yeast fitness is no more than 0.5.
In the case of C5U C33U A65G C66A it was no more than 0.5; in that of C5U C29G C30G A65C, no more than 0.5; in that of C5U C24A C33U U47C G63A G67U, 0.718.
C5U G10A A20C G41A C46G G48A U54C C55U A70C: the yeast fitness turned out to be 0.647.
To C5U C22U C33U A37G belongs no more than 0.5; to C5U G9C C11G C24A U26G G68A A69C, no more than 0.5; to C5U C55U G56C, 0.746.
Take C5U G9C A36U C60G: the yeast fitness was no more than 0.5.
In the case of C5U G9A C61U it was 0.732; in that of C5U G10C A21U C22U C27U U32C C46U C61G, no more than 0.5; in that of C5U G6A U35C A36U G38A C46A U54C, no more than 0.5.
Turning to C5U C22G C29A A45U C55U, the yeast fitness was no more than 0.5.
To C5U C22U C33U U53A belongs no more than 0.5; to C5U G25A A37U A40C C61A, no more than 0.5; to C5U G10C C27G U28C G39C C46G, 0.606.
Regarding C5U C31U G68C, the yeast fitness was 0.653.
In the case of C5U C27A, the yeast fitness was 0.817.
For C5U C27G, the yeast fitness came out at 0.61.
To C5U C29G A37C C49U C66A belongs 0.627; to C5U G9A G67A, 1.05; to C5U C29G C34G, 0.542.
To C5U G6A C31G G50C U54C belongs no more than 0.5; to C5U C55A C61G, no more than 0.5.
In the case of C5U C31G G48C G58A it was no more than 0.5; in that of C5U C34U C49G G52C C55U C62G, no more than 0.5; in that of C5U G17C U26G, 0.511.
For the variant C5U C34A U64G, the yeast fitness was no more than 0.5.
Turning to C5U C22U C33U, the yeast fitness was determined as 0.561.
In the case of C5U G9C A15C G38C C49G G68C it was no more than 0.5; in that of C5U G18C C22A U54A A65G, no more than 0.5.
To C5U C29U A45C C60A belongs no more than 0.5; to C5U G9A A21G U53A, no more than 0.5.
To C5U G10A A40C G50A belongs no more than 0.5; to C5U G12C U28A, 0.545; to C5U G12A A40U A45G C60A, no more than 0.5.
For C5U G17A A36U U47A, the yeast fitness was no more than 0.5.
With C5U G10C A21U C22U U32C C46U, the yeast fitness is no more than 0.5.
To C5U G17C A43C C49G belongs no more than 0.5; to C5U G10A C46A, no more than 0.5; to C5U G17C C30A A57C, no more than 0.5.
In the case of C5U G10A A21G, the yeast fitness was 0.59.
On to C5U C34A U53A A57U A65U, for which the yeast fitness was no more than 0.5.
In the case of C5U C30U U47A G67C, the yeast fitness is 0.542.
Consider C5U C46G C62U, for which the yeast fitness was 0.697.
In the case of C5U C27G C55G A69U it was no more than 0.5; in that of C5U G10C C34A A57U G67C, no more than 0.5.
In the case of C5U G23A A36G it was 0.618; in that of C5U C27G A69C, no more than 0.5.
For the variant C5U G10A A69G, the yeast fitness was no more than 0.5.
Regarding C5U C22G G50C, the yeast fitness is no more than 0.5.
To C5U G17A C33A C49U C66U belongs no more than 0.5.
To C5U C61U belongs 0.971; to C5U C61G, 0.771; to C5U C31G, 0.918.
In the case of C5U C29A A57U A69C it was no more than 0.5.
As to C5U G6C U19C G25C U28G C62A, the yeast fitness is 0.747.
For the variant C5U C27G C31G G44C A45G, the yeast fitness is no more than 0.5.
In the case of C5U G6C A20U A45U it was no more than 0.5; in that of C5U C33U A45C C46G A69U, no more than 0.5; in that of C5U G17C C30G U59A, no more than 0.5.
Consider C5U G18C, for which the yeast fitness amounted to 0.721.
To C5U G12A A15U G63A A70U belongs no more than 0.5; to C5U C27U G56A, 0.704.
To C5U C24U A36G G41C belongs no more than 0.5.
As for C5U G10A C62G C66G, the yeast fitness was no more than 0.5.
In the case of C5U C30U A37G it was 0.64; in that of C5U G17A A20G C55A G67A A70G, no more than 0.5; in that of C5U C46G G68U, no more than 0.5.
To C5U C33G C49A belongs no more than 0.5; to C5U C33G C55U, no more than 0.5; to C5U C34A G44C C62U, 0.723.
To C5U C30A A65C belongs 0.703.
For C5U C33U C49G A65C, the yeast fitness is no more than 0.5.
To C5U G17A C29U G52C C55G A69U belongs no more than 0.5; to C5U C33G C34U G38C U47A, no more than 0.5; to C5U G17C C30G C55G, no more than 0.5.
To C5U G18C U28C G63A belongs no more than 0.5.
In the case of C5U C22A C61U A65C it was no more than 0.5; in that of C5U C55A A57C, no more than 0.5.
As to C5U C30G G51C G56U, the yeast fitness was no more than 0.5.
To C5U C62A belongs 0.649; to C5U C62G, 0.702.
On to C5U C22G, for which the yeast fitness came to 0.991.
In the case of C5U C22U it was 0.792; in that of C5U C31U A57C G58A A69G, no more than 0.5; in that of C5U G10C C30U, no more than 0.5.
To C5U G23C A69C belongs no more than 0.5; to C5U G17C G52A, 0.61; to C5U C60G, 0.627.
In the case of C5U C60A it was 0.585.
With C5U C27A G63C, the yeast fitness is no more than 0.5.
To C5U C34U A42U belongs 0.529; to C5U G9A A65G, 0.736; to C5U C31G C33G, 0.579.
In the case of C5U C22U C31U C49A U59C it was no more than 0.5; in that of C5U G6C G39A A45U C46G A57C, no more than 0.5.
For C5U C27G C33G G41C C61A, the yeast fitness is no more than 0.5.
Take C5U C30U A40U A70C: the yeast fitness is no more than 0.5.
With C5U C30G G56C, the yeast fitness was no more than 0.5.
Take C5U C27G G39C G52A: the yeast fitness was no more than 0.5.
For the variant C5U C34G A65C, the yeast fitness is 0.525.
As to C5U C33U C61U, the yeast fitness is 0.632.
In the case of C5U G9A G10C G12A G25A C33G G39A it was no more than 0.5; in that of C5U C24G C31G C61G, no more than 0.5; in that of C5U G9A U13A A36C G50C, no more than 0.5.
To C5U C55A G68C belongs no more than 0.5; to C5U G23A U35A, no more than 0.5.
With C5U G25A, the yeast fitness is 0.891.
For the variant C5U C29A U35G C46U U54G, the yeast fitness is no more than 0.5.
To C5U C31G C66U belongs 0.736; to C5U C22U A37U, 0.535.
In the case of C5U C33A A36C A37C A43G A69U it was no more than 0.5; in that of C5U C22G A40G A70G, no more than 0.5.
In the case of C5U C22G A45C it was 0.566.
For C5U G17A C29U G52C C55G, the yeast fitness was no more than 0.5.
To C5U G10C G39C G51A belongs no more than 0.5; to C5U C31A C34A A36G, no more than 0.5; to C5U C31G U32C A37C G50C A69C, no more than 0.5.
To C5U G10C A21U C22U U32C C46U C61G belongs no more than 0.5; to C5U G12A G52C A70U, no more than 0.5.
Take C5U G9A C31A A57C C66A A69U: the yeast fitness is no more than 0.5.
For the variant C5U C55U G56C C62U, the yeast fitness is 0.932.
To C5U C29G A57G belongs 0.655; to C5U C30U C49G, 0.62.
